Results reported in paper PMC8526398 (Bioorganic & medicinal chemistry letters, 2021).
Blank lines part the entries; values can stand above or below the molecule they belong to.

What was measured:
EGFR/GRB2 PPI = conditions: cited from earlier work
[1] = Parallel artificial membrane permeability assay; type: in vitro ADME; conditions: PAMPA, 1% egg lecithin in n-dodecane
Procedure, shortened: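 Artificial membrane of 1% egg lecithin in n-dodecane. Test compound at 500 μM added to the donor side; incubated 5 h at room temperature. Compound in the receiving solution quantified by HPLC. Percent transport (%T) and apparent permeability coefficient (Papp, cm·s−1) calculated from previously reported equations; values given with SD.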

[2] = biological target: full-length human GRB2 (EGFR/GRB2 PPI) (Homo sapiens, UniProt P62993); type: binding

- permeability through the artificial membrane (in words) [1]: poor permeability
SMILES: NC(=O)C[C@@H]1NC(=O)C2(CCCCC2)NC(=O)C[C@@H](c2ccc(CP(=O)(O)O)cc2)/C=C/C[C@@H](Cc2cccc3ccccc23)CNC1=O [Compound 3]

- permeability through the artificial membrane (in words) [1]: good permeability
SMILES: NC(=O)C[C@@H]1NC(=O)C2(CCCCC2)NC(=O)C[C@@H](c2ccc(CC(=O)O)cc2)/C=C/C[C@@H](Cc2cccc3ccccc23)CNC1=O [Compound 7]

- Ki [2]: > 20000 nM
SMILES: COC(=O)Cc1ccc([C@H]2/C=C/C[C@@H](Cc3cccc4ccccc34)CNC(=O)[C@H](CC(N)=O)NC(=O)C3(CCCCC3)NC(=O)C2)cc1 [Compound 8]

More lines, now with the values behind:

SMILES: CC(=O)N[C@@H](Cc1ccc(OP(=O)(O)O)cc1)C(=O)NC1(C(=O)N[C@@H](CC(N)=O)C(=O)NCCCc2cccc3ccccc23)CCCCC1 [Compound 2]
- IC50 relative to compound 1 (EGFR/GRB2 PPI): two orders of magnitude lower than 1

SMILES: NC(=O)C[C@@H]1NC(=O)C2(CCCCC2)NC(=O)[C@@H](CC(=O)O)[C@@H](c2ccc(CP(=O)(O)O)cc2)/C=C/C[C@@H](Cc2cccc3ccccc23)CNC1=O [Compound 4]
- IC50 (EGFR/GRB2 PPI): 2 nM
